Assay results: article PMC10247892 (Biomedicine & Pharmacotherapy, 2023)
Entries after “also recorded” stand apart in the source; their conditions may differ.

Assays:
Calu-3 cells = test: Lipidomic analysis of Calu-3 cells after MβCD treatment; format: cell-based; conditions: increasing concentrations, 2 h
In short: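 Calu-3 cells were seeded at 3 million/well and treated with 0, 0.6 or 2.5 mM test compound for 2 h at 37 °C and 5 % CO2. Plasma membrane lipid composition was then measured by lipidomics.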

[1] = target: SARS-CoV-2 3CL main protease (MBP-tagged) (Severe acute respiratory syndrome coronavirus 2, UniProt P0DTD1); format: biochemical; conditions: increasing concentrations
[2] = test system: SARS-CoV-2 NanoLuc replicative competent reporter virus; design: species or system golden Syrian hamsters; conditions: hamster, in vivo

Substance: Methyl-β-cyclodextrin [MβCD]
- Effect on phosphatidylcholine (in words) (Calu-3 cells): did not affect phosphatidylcholine
- Inhibition of M^pro activity (in words) [1]: did not show activity
- Nanoluciferase signal in nasal turbinates and lungs (in words) [2]: no nanoluciferase signal was detected; also recorded: no sign of infection was detected
